Data reported in ChEMBL document CHEMBL1125911, “Synthesis and biological activity of new HMG-CoA reductase inhibitors. 3. Lactones of 6-phenoxy-3,5-dihydroxyhexanoic acids” (J Med Chem, 1991).

Key:
[1] = molecular target: T1, 3-hydroxy-3-methylglutaryl-coenzyme A reductase (Rattus norvegicus, UniProt P51639); assay: In vitro inhibition of HMG-CoA reductase in solubilized rat liver.
T1 sequence (P51639 whole entry): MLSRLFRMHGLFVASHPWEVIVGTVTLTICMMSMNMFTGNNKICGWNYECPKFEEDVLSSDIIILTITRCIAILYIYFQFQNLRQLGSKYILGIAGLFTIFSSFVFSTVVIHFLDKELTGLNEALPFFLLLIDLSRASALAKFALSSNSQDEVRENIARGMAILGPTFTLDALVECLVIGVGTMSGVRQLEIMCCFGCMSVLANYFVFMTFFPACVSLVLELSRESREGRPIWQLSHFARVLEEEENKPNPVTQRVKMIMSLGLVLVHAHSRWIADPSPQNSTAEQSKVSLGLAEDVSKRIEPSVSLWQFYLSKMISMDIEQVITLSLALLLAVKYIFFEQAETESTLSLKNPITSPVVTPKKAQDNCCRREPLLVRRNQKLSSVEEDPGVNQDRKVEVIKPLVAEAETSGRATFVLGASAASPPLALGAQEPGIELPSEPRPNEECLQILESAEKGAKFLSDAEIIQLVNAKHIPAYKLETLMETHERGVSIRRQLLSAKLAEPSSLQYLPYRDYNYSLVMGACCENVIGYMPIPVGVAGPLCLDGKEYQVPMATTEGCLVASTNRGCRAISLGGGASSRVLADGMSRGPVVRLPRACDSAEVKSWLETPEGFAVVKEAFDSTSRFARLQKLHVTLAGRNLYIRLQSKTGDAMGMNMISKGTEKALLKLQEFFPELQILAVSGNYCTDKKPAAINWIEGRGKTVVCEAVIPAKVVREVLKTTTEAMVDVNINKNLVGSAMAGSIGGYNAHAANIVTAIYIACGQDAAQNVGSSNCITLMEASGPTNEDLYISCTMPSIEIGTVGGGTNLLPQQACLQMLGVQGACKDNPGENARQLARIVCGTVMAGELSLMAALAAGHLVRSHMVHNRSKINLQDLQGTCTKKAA

[2] = molecular target: T2, 3-hydroxy-3-methylglutaryl-coenzyme A reductase (Rattus norvegicus) (UniProt P51639); assay: (§1) Inhibition of HMG-CoA reductase compared to mevinolin.
T2 sequence (whole entry): T1 sequence (P51639 whole entry)
Summary of the method: (§2)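 Solubilized, partially purified rat liver HMG-CoA reductase. IC50 from four or five inhibitor concentrations. Relative potency compared IC50 with mevinolin (set to 100), corrected for molecular weight.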

[3] = molecular target: T3, 3-hydroxy-3-methylglutaryl-coenzyme A reductase (Homo sapiens, UniProt P04035); assay: Inhibition of the incorporation of sodium [14C]acetate into cholesterol in HEP G2 cells.; assay type: functional, cell-based, HepG2
T3 sequence (P04035 whole entry): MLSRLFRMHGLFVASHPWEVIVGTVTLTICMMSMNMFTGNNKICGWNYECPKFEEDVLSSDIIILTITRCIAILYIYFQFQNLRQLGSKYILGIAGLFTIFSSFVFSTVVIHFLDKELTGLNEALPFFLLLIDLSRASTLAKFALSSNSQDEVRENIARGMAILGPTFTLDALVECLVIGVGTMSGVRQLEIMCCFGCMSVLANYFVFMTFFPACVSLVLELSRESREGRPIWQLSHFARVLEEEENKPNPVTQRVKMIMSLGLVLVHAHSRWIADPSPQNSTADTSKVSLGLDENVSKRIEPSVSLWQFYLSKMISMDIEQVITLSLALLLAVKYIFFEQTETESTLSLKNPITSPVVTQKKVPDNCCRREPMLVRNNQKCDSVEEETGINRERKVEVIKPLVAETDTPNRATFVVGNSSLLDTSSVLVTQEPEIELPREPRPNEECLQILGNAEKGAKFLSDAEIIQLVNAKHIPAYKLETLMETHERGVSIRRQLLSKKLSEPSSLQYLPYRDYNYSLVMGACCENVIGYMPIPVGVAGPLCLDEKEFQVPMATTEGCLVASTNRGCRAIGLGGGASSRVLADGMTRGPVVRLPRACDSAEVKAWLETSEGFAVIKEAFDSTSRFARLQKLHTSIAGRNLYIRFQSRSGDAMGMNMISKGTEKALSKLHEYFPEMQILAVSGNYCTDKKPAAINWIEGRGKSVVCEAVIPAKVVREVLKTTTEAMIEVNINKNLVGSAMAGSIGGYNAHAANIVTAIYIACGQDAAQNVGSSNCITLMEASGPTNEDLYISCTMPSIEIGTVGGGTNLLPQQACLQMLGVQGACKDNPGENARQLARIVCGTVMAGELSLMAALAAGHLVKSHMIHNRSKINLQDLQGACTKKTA

[4] = molecular target: T1, 3-hydroxy-3-methylglutaryl-coenzyme A reductase; assay: In vitro inhibition of solubilized HMG-CoA reductase in rat liver.
[5] = molecular target: T4, 3-hydroxy-3-methylglutaryl-coenzyme A reductase (Homo sapiens) (UniProt P04035); assay: as §1; assay type: functional; summary of the method: as §2
T4 sequence (whole entry): T3 sequence (P04035 whole entry)

Sus scrofa = species on record: Sus scrofa; assay: In vitro inhibition of Cu2+ catalyzed LDL oxidation; assay type: functional
Summary of the method: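 Porcine plasma LDL isolated by sequential ultracentrifugation (density 1.019-1.063 g/mL), dialysed against PBS pH 7.4, then diluted to 0.1 mg/mL protein. Preincubated 1 h at 37 °C under N2 with compound in ethanol. Oxidised with 5 μM Cu2+ for 2 h at 37 °C in air. Fluorescence read at ex 365/em 430 nm.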

Rattus norvegicus = species on record: Rattus norvegicus; assay: Compound was tested for inhibition of microsomal lipid peroxidation and the potency relative to terbufucine was determined; assay type: functional
Summary of the method: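 Rat liver microsomes in 50 mM Tris-HCl pH 7.4 with 100 mM KCl and 6.0 mM MgCl2, final protein 0.4 mg/mL. Peroxidation was started with ADP (2 mM)/FeCl3 (10 μM) plus an NADPH-regenerating system. Incubation 30 min at 37 °C with shaking. Thiobarbituric acid reactive substances were read at 535 nm.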

| SMILES | IC50 [1] [nM] | Relative potency [2] | also measured |
| --- | --- | --- | --- |
| Cc1cc(C)c(OCC(O)C[C@@H](O)CC(=O)O)c(C(c2ccc(F)cc2)c2cccc(C(F)(F)F)c2)c1 (stereo partly specified) | 90 |  |  |
| Cc1cc(C)c(OCC(O)C[C@@H](O)CC(=O)O)c(C(CC(C)C)c2ccc(F)cc2)c1 (stereo partly specified) | 140 |  |  |
| O=C(O)C[C@H](O)CC(O)COc1cc(OCc2ccc(F)cc2)c(Cl)cc1Cl (stereo partly specified) | 260 | 3 |  |
| CCC(C)(C)OC(=O)C(c1cc(C)cc(C)c1OCC(O)C[C@@H](O)CC(=O)O)C1CCCCC1 (stereo in doubt; 11r) [listing 1 of 2 here] | 60 |  | IC50 [3]: 12000 nM |
| Cc1cccc(CCCOc2ccc(F)cc2)c1OCC(O)C[C@@H](O)CC(=O)O (stereo partly specified) | 250 | 3 |  |
| CC(C)c1c(CCC(O)C[C@@H](O)CC(=O)O)c(-c2ccc(F)cc2)cn1-c1ccccc1 (stereo partly specified) |  |  | IC50 [4]: 3 nM |
| Cc1cc(C)c(OCC(O)C[C@@H](O)CC(=O)O)c(CC2CCCCC2)c1 (stereo partly specified) | 100 | 9 |  |
| O=C(O)C[C@H](O)CC(O)COc1c(Cl)cc(Cl)cc1C(CCOc1ccc(F)cc1)c1ccc(F)cc1 (stereo partly specified) | 150 | 4 |  |
| CC(C)c1cc(-c2ccccc2)nc(-c2ccc(F)cc2)c1/C=C/[C@@H](O)C[C@@H](O)CC(=O)O |  |  | IC50 [4]: 3 nM |
| COc1ccc(C(c2ccc(F)cc2)c2cc(C)cc(C)c2OCC(O)C[C@@H](O)CC(=O)O)cc1 (stereo partly specified) | 100 |  |  |
| Cc1c(CCC(O)C[C@@H](O)CC(=O)O)c(-c2ccc(F)cc2)cn1-c1ccccc1 (stereo partly specified) |  |  | IC50 [4]: 35 nM |
| Cc1nc2ccccc2c(-c2ccccc2)c1OCC(O)C[C@@H](O)CC(=O)O (stereo partly specified) | > 1000 | < 1 | IC50 [3]: > 5000 nM; Relative potency [5]: < 1 |
| Cc1c(OCC(O)C[C@@H](O)CC(=O)O)c(C(c2ccc(F)cc2)c2ccc(F)cc2)cc2ccccc12 (stereo partly specified) | 900 |  | IC50 [3]: 20000 nM; Relative potency [5]: < 1 |
| O=C(O)C[C@H](O)CC(O)COc1c(Cl)cc(Cl)cc1C(c1ccc(F)cc1)c1ccc(F)cc1 (stereo in doubt; 11pp) | 950 |  |  |
| Cc1cc(Cl)cc(CCCOc2ccc(Cl)cc2)c1OCC(O)C[C@@H](O)CC(=O)O (stereo partly specified) | 50 | 15 |  |
| Cc1cc(Cl)cc(C(c2ccc(F)cc2)c2ccc(F)cc2)c1OCC(O)C[C@@H](O)CC(=O)O (stereo partly specified) | 70 |  |  |
| Cc1cc(Cl)cc(CC2CCCCC2)c1OCC(O)C[C@@H](O)CC(=O)O (stereo partly specified) | 75 | 12 |  |
| Cc1cc(C)c(OCC(O)C[C@@H](O)CC(=O)O)c(C(c2ccc(F)cc2)C2CCCCC2)c1 (stereo partly specified) | 95 | 8 |  |
| CCC(C)(C)OC(=O)C(c1cc(C)cc(C)c1OCC(O)C[C@@H](O)CC(=O)O)C1CCCCC1 (stereo in doubt; 11s) [listing 1 of 2 here] |  |  | Relative potency [5]: 3 |
| O=C(O)C[C@H](O)CC(O)COc1c(Cl)cc(Cl)cc1C(F)(F)C1CCCCC1 (stereo partly specified) | 85 |  | IC50 [3]: 2500 nM; Relative potency [5]: 2 |
| CCC(C)(C)OC(=O)C(c1cc(C)cc(C)c1OCC(O)C[C@@H](O)CC(=O)O)C1CCCCC1 (stereo in doubt; 11r) [listing 2 of 2 here] |  | 12 | Relative potency [5]: < 1 |
| Cc1cc(C)c(OCC2C[C@@H](O)CC(=O)O2)c(C(Cl)C2CCCCC2)c1 (stereo partly specified) | > 1000 |  | IC50 [3]: 6500 nM; Relative potency [5]: < 1 |

| SMILES | IC50 [1] [nM] | Relative potency [2] | also measured |
| --- | --- | --- | --- |
| Cc1cc(C)c(OCC(O)C[C@@H](O)CC(=O)O)c(C(c2ccc(F)cc2)c2ccc(F)cc2)c1 (stereo partly specified) | 70 |  |  |
| O=C(O)C[C@H](O)C[C@H](O)/C=C/c1c(Cl)cc(Cl)cc1-c1ccc(F)cc1 |  |  | IC50 [4]: 4.5 nM |
| O=C(O)C[C@H](O)CC(O)COc1c(Cl)cc(Cl)cc1C(=O)C1CCCCC1 (stereo partly specified) | 190 | 4 |  |
| Cc1cc(C(c2ccc(F)c(C)c2)c2cc(Cl)cc(Cl)c2OCC(O)C[C@@H](O)CC(=O)O)ccc1F (stereo partly specified) | 1000 |  |  |
| Cc1c(OCC(O)C[C@@H](O)CC(=O)O)c(-c2ccc(F)cc2)nc2ccccc12 (stereo partly specified) | 1000 | 1 | IC50 [3]: > 5000 nM; Relative potency [5]: < 1 |
| O=C(O)C[C@H](O)CC(O)COc1c(Cl)cc(Cl)cc1CC1CCCCC1 (stereo partly specified) | 27 | 31 |  |
| CC(C)c1c(OCC(O)C[C@@H](O)CC(=O)O)c(-c2ccc(F)cc2)nc2ccccc12 (stereo partly specified) | 50 | 16 | IC50 [3]: 250 nM; Relative potency [5]: 20 |
| O=C(O)C[C@H](O)CC(O)COc1c(CCCOc2ccc(F)cc2)cc(Cl)cc1C1CCCC1 (stereo partly specified) | > 1000 | < 1 |  |
| CCC(C)(C)C(=O)NC(c1cc(C)cc(C)c1OCC(O)C[C@@H](O)CC(=O)O)C1CCCCC1 (stereo in doubt; 11x) [listing 1 of 2 here] | 470 |  | IC50 [3]: 10000 nM |
| Cc1cc(C)c(OCC(O)C[C@@H](O)CC(=O)O)c(C(C)c2ccc(F)cc2)c1 (stereo partly specified) | 160 |  |  |
| O=C(O)C[C@H](O)CC(O)COc1c(CCCOc2ccc(F)cc2)cccc1C1CCCC1 (stereo partly specified) | > 1000 | < 1 |  |
| O=C(O)C[C@H](O)CC(O)COc1c(Cl)cc(Cl)cc1-c1ccccc1 (stereo partly specified) | 190 | 5 |  |
| Cc1cc(Cl)cc(CCCOc2ccc(F)cc2)c1OCC(O)C[C@@H](O)CC(=O)O (stereo partly specified) | 80 | 10 |  |
| CC(C)c1c(OCC(O)C[C@@H](O)CC(=O)O)c(C(c2ccc(F)cc2)c2ccc(F)cc2)cc2ccccc12 (stereo partly specified) | 380 | 2 | IC50 [3]: 3500 nM; Relative potency [5]: 2 |
| CCC(C)(C)C(=O)NC(c1cc(C)cc(C)c1OCC(O)C[C@@H](O)CC(=O)O)C1CCCCC1 (stereo in doubt; 11x) [listing 2 of 2 here] |  |  | Relative potency [5]: < 1 |
| CCC(C)(C)OC(=O)C(c1cc(C)cc(C)c1OCC(O)C[C@@H](O)CC(=O)O)C1CCCCC1 (stereo in doubt; 11s) [listing 2 of 2 here] | 500 |  | IC50 [3]: 1700 nM |
| CCC(C)(C)C(=O)NC(c1cc(C)cc(C)c1OCC(O)C[C@@H](O)CC(=O)O)C1CCCCC1 (stereo in doubt; 11w) [listing 1 of 2 here] | 320 |  | IC50 [3]: 15000 nM |
| Cc1cc(Cl)c(OCC(O)C[C@@H](O)CC(=O)O)c(C(c2ccc(F)c(C)c2)c2ccc(F)c(C)c2)c1 (stereo partly specified) | 270 |  |  |
| CC(C)c1cc(-c2ccccc2)cc(CC2CCCCC2)c1OCC(O)C[C@@H](O)CC(=O)O (stereo partly specified) | 400 | 2 | IC50 [3]: 100 nM; Relative potency [5]: 50 |
| CCC(C)(C)C(=O)NC(c1cc(C)cc(C)c1OCC(O)C[C@@H](O)CC(=O)O)C1CCCCC1 (stereo in doubt; 11w) [listing 2 of 2 here] |  | 2 | Relative potency [5]: < 1 |
| CC(C)(C)c1cc(C(C(=O)O)c2cc(C(C)(C)C)c(O)c(C(C)(C)C)c2)cc(C(C)(C)C)c1O [TERBUFICIN] |  |  | IC50 (Sus scrofa): 110 nM; Relative potency (Rattus norvegicus): 100 |
| O=C(O)C[C@H](O)CC(O)COc1c(Cl)cc(Cl)cc1C(F)=C1CCCCC1 (stereo partly specified) | 95 | 9 |  |
